Measurements taken from ChEMBL document CHEMBL4261563, “Synthesis and in vitro evaluation of substituted 3-cinnamoyl-4-hydroxy-pyran-2-one (CHP) in pursuit of new potential antituberculosis agents” (Medchemcomm, 2018).
In brackets after ≈: the same amount, converted by molar mass.

Legend:
[1] = tested on: HEK293; test: Cytotoxicity against HEK293 cells by MTT assay; format: cell-based, Homo sapiens; details: for IC50: Homo sapiens, HEK293; for Activity: human, hek293
Outline: (§1)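 HEK-293 (from NCCS, Pune) treated at 1, 20, 40 and 80 μM, then at 100 μM. Percentage growth inhibition measured by MTT assay. IC50 assigned from whether inhibition reached ≥50% at 100 μM, the highest concentration tested.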

[2] = tested on: Mycolicibacterium smegmatis; test: Antimycobacterial activity against Mycobacterium smegmatis after 72 hrs by broth microdilution method; format: functional
[3] = tested on: Mycobacterium tuberculosis; test: Antitubercular activity against Mycobacterium tuberculosis H37Rv after 2 weeks by broth microdilution method; format: functional; details: 336 h
Outline: (§2)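 Middlebrook 7H9 broth microdilution with 10% ADC, compounds at […] μg ml−1 in duplicate. Each well received mid-log M. tuberculosis H37Rv at ∼1 × 10^5 CFU ml−1, checked by plating 10-fold dilutions on 7H11 agar (37 °C, read at four weeks). Drug-free broth was the negative control. MIC was the lowest concentration (μg ml−1) preventing visible growth after two weeks.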

[4] = tested on: Mycobacterium tuberculosis; test: Antitubercular activity against Mycobacterium tuberculosis H37Rv; format: functional; outline: as §2
[5] = Selectivity ratio of MIC for Mycobacterium smegmatis to MIC for Mycobacterium tuberculosis H37Rv; format: functional
[6] = Cytotoxicity against human HCT116 cells assessed as growth inhibition at 100 uM by MTT assay relative to control; format: cell-based, HCT-116; details: read-out: GI
Outline: (§3)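 HCT-116, MCF-7 and PC-3 cells (from NCI, USA) exposed to double dilutions from 0.0 to 100 μM. Growth inhibition measured by MTT cell viability assay. Results given as mean ± standard deviation of percentage growth inhibition.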

[7] = tested on: Staphylococcus epidermidis; test: Antibacterial activity against Staphylococcus epidermidis ATCC 12228 after 24 hrs by broth microdilution method; format: functional; details: ATCC 12228, 24 h
Outline: (§4)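 Strains revived on Mueller Hinton agar, 37 °C for 24 h. MIC by broth microdilution in MH broth, read after 24 h at 37 °C by visual turbidity, highest concentration tested 128 μg ml−1. Levofloxacin as positive control.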

[8] = tested on: Klebsiella pneumoniae; test: Antibacterial activity against Klebsiella pneumoniae ATCC BAA-2146 after 24 hrs by broth microdilution method; format: functional; details: ATCC BAA-2146, 24 h; outline: as §4
[9] = tested on: MCF7; test: Cytotoxicity against human MCF7 cells assessed as growth inhibition by MTT assay; format: cell-based; details: for Activity: human, mcf7; outline: as §3
[10] = Cytotoxicity against HEK293 cells assessed as growth inhibition at 100 uM by MTT assay relative to control; format: cell-based; details: human, read-out: GI; outline: as §1
[11] = Cytotoxicity against human MCF7 cells assessed as growth inhibition at 100 uM by MTT assay relative to control; format: cell-based; details: read-out: GI; outline: as §3
[12] = Cytotoxicity against human PC3 cells assessed as growth inhibition at 100 uM by MTT assay relative to control; format: cell-based, PC-3; details: read-out: GI; outline: as §3
[13] = tested on: Escherichia coli; test: Antibacterial activity against Escherichia coli ATCC 10536 after 24 hrs by broth microdilution method; format: functional; details: ATCC 10536, 24 h; outline: as §4
[14] = tested on: PC-3; test: Cytotoxicity against human PC3 cells assessed as growth inhibition by MTT assay; format: cell-based; details: for Activity: human, pc-3; outline: as §3
[15] = tested on: Staphylococcus aureus; test: Antibacterial activity against Staphylococcus aureus ATCC 25923 after 24 hrs by broth microdilution method; format: functional; details: ATCC 25923, 24 h; outline: as §4
[16] = tested on: Enterococcus faecalis; test: Antibacterial activity against Enterococcus faecalis ATCC 51299 after 24 hrs by broth microdilution method; format: functional; details: ATCC 51299, 24 h; outline: as §4
[17] = tested on: HCT-116; test: Cytotoxicity against human HCT116 cells assessed as growth inhibition by MTT assay; format: cell-based; details: for Activity: human, hct-116; outline: as §3
[18] = tested on: Micrococcus luteus; test: Antibacterial activity against Micrococcus luteus ATCC 10240 after 24 hrs by broth microdilution method; format: functional; details: ATCC 10240, 24 h; outline: as §4
[19] = tested on: Bacillus subtilis; test: Antibacterial activity against Bacillus subtilis ATCC 11774 after 24 hrs by broth microdilution method; format: functional; details: ATCC 11774, 24 h; outline: as §4
[20] = tested on: Pseudomonas aeruginosa; test: Antibacterial activity against Pseudomonas aeruginosa ATCC 10145 after 24 hrs by broth microdilution method; format: functional; details: ATCC 10145, 24 h; outline: as §4

Row | Compound | IC50 [1] [µM] | MIC ([2]; read-out: MIC) [µg/mL] | MIC [3] [µg/mL] | other results
1 | Cc1ccc(/C=C/C(=O)c2c(O)cc(C)oc2=O)cc1 | > 100 | > 128 | 8 (≈ 29.6 µM) | –
2 | Cc1cc(O)c(C(=O)/C=C/c2ccc(C(F)(F)F)cc2)c(=O)o1 | 100 | > 128 | 256 (≈ 790 µM) | –
3 | COc1cc(/C=C/C(=O)c2c(O)cc(C)oc2=O)cc(OC)c1OC | 100 | > 128 | 8 (≈ 23.1 µM) | –
4 | CCOc1ccc(/C=C/C(=O)c2c(O)cc(C)oc2=O)cc1 | – | > 128 | 256 (≈ 852 µM) | –
5 | NNC(=O)c1ccncc1 [ISONIAZID] | – | – | 0.312 (≈ 2.28 µM) | MIC [4]: 0.02 µg/mL (≈ 0.146 µM); Selectivity ratio [5]: 1000; MIC [2]: 25 µg/mL (≈ 182 µM)
6 | Cc1cc(O)c(C(=O)/C=C/c2cccc(C(F)(F)F)c2)c(=O)o1 | > 100 | > 128 | 256 (≈ 790 µM) | –
7 | COc1ccccc1/C=C/C(=O)c1c(O)cc(C)oc1=O | – | > 128 | 32 to 64 (≈ 112 to 224 µM) | –
8 | Cc1cc(O)c(C(=O)/C=C/c2cc(Br)cs2)c(=O)o1 | 100 | > 128 | 4 to 8 (≈ 11.7 to 23.4 µM) | –
9 | Cc1cc(O)c(C(=O)/C=C/c2ccccc2Cl)c(=O)o1 | > 100 | > 128 | 16 (≈ 55 µM) | –
10 | Cc1cc(O)c(C(=O)/C=C/c2ccccc2C(F)(F)F)c(=O)o1 | – | > 128 | 8 (≈ 24.7 µM) | –
11 | CC[C@@H](CO)NCCN[C@@H](CC)CO [ETHAMBUTOL] | – | – | 2.5 (≈ 12.2 µM) | –
12 | CN[C@@H]1[C@H](O[C@H]2[C@H](O[C@H]3[C@H](O)[C@@H](O)[C@H](N=C(N)N)[C@@H](O)[C@@H]3N=C(N)N)O[C@@H](C)[C@]2(O)C=O)O[C@@H](CO)[C@H](O)[C@H]1O [STREPTOMYCIN] | – | – | 1.25 (≈ 2.15 µM) | –
13 | Cc1cc(O)c(C(=O)/C=C/c2ccc(Br)cc2)c(=O)o1 | 100 | > 128 | 8 to 16 (≈ 23.9 to 47.7 µM) | –
14 | CO[C@H]1/C=C/O[C@@]2(C)Oc3c(C)c(O)c4c(O)c(c(/C=N/N5CCN(C)CC5)c(O)c4c3C2=O)NC(=O)/C(C)=C\C=C\[C@H](C)[C@H](O)[C@@H](C)[C@@H](O)[C@@H](C)[C@H](OC(C)=O)[C@@H]1C [RIFAMPIN] | – | – | 0.078 (≈ 0.0948 µM) | MIC [4]: 0.2 µg/mL (≈ 0.243 µM); Selectivity ratio [5]: 500
15 | Cc1cc(O)c(C(=O)/C=C/c2ccsc2)c(=O)o1 | – | > 128 | 32 to 64 (≈ 122 to 244 µM) | –
16 | CCOc1cccc(/C=C/C(=O)c2c(O)cc(C)oc2=O)c1 | 80 to 100 | > 128 | 4 (≈ 13.3 µM) | inhibition at 100 µM [6]: 67 to 70%; MIC [7]: > 128 µg/mL; MIC [8]: 128 µg/mL (≈ 426 µM); IC50 ([9]; Homo sapiens, MCF7): 80 µM; Activity [9]: Dose-dependent effect; inhibition at 100 µM [10]: 67 to 70%; inhibition at 100 µM [11]: 67 to 70%; Activity [1]: Dose-dependent effect; inhibition at 100 µM [12]: 67 to 70%; MIC [13]: > 128 µg/mL; IC50 ([14]; Homo sapiens, PC-3): 80 µM; Activity [14]: Dose-dependent effect; MIC [15]: > 128 µg/mL; MIC [16]: > 128 µg/mL; IC50 ([17]; Homo sapiens, HCT-116): 80 µM; Activity [17]: Dose-dependent effect; MIC [18]: > 128 µg/mL; MIC [19]: > 128 µg/mL; MIC [20]: > 128 µg/mL
17 | Cc1cccc(/C=C/C(=O)c2c(O)cc(C)oc2=O)c1 | 100 | > 128 | 32 (≈ 118 µM) | –
18 | C[C@H]1COc2c(N3CCN(C)CC3)c(F)cc3c(=O)c(C(=O)O)cn1c23.C[C@H]1COc2c(N3CCN(C)CC3)c(F)cc3c(=O)c(C(=O)O)cn1c23.O [LEVOFLOXACIN] | – | 2.5 | 2.5 | MIC [7]: 0.039 to 0.078 µg/mL; MIC [8]: 0.625 to 1.25 µg/mL; MIC [13]: 0.078 µg/mL; MIC [15]: 0.078 to 0.156 µg/mL; MIC [16]: 0.156 µg/mL; MIC [18]: 0.078 µg/mL; MIC [19]: 0.39 µg/mL; MIC [20]: 0.312 to 0.625 µg/mL
19 | COc1cc(C(F)(F)F)ccc1/C=C/C(=O)c1c(O)cc(C)oc1=O | 100 | > 128 | 256 (≈ 723 µM) | –
20 | COc1cc(OC)c(OC)cc1/C=C/C(=O)c1c(O)cc(C)oc1=O | 100 | > 128 | 8 (≈ 23.1 µM) | –
21 | Cc1cc(O)c(C(=O)/C=C/c2cccc(Br)c2)c(=O)o1 | 100 | > 128 | 4 to 8 (≈ 11.9 to 23.9 µM) | –
22 | Cc1cc(O)c(C(=O)/C=C/c2ccccc2O)c(=O)o1 | – | > 128 | 8 to 16 (≈ 29.4 to 58.8 µM) | –
23 | Cc1cc(O)c(C(=O)/C=C/c2ccccc2)c(=O)o1 | – | > 128 | 4 (≈ 15.6 µM) | inhibition at 100 µM [6]: 50%; MIC [7]: > 128 µg/mL; MIC [8]: 128 µg/mL (≈ 499 µM); Activity [9]: Dose-dependent effect; inhibition at 100 µM [10]: 38 to 44%; inhibition at 100 µM [11]: 38 to 44%; Activity [1]: Dose-dependent effect; inhibition at 100 µM [12]: 38 to 44%; MIC [13]: > 128 µg/mL; Activity [14]: Dose-dependent effect; MIC [15]: > 128 µg/mL; MIC [16]: > 128 µg/mL; Activity [17]: Dose-dependent effect; MIC [18]: > 128 µg/mL; MIC [19]: > 128 µg/mL; MIC [20]: > 128 µg/mL
24 | COc1cc(/C=C/C(=O)c2c(O)cc(C)oc2=O)ccc1O | > 100 | > 128 | 32 (≈ 106 µM) | –
25 | Cc1cc(O)c(C(=O)/C=C/c2ccc(O)cc2)c(=O)o1 | – | > 128 | 64 (≈ 235 µM) | –
26 | COc1ccc(OC)c(/C=C/C(=O)c2c(O)cc(C)oc2=O)c1 | 100 | > 128 | 4 to 8 (≈ 12.6 to 25.3 µM) | –
27 | COc1cccc(/C=C/C(=O)c2c(O)cc(C)oc2=O)c1 | – | > 128 | 8 to 16 (≈ 27.9 to 55.9 µM) | –
28 | Cc1cc(O)c(C(=O)/C=C/c2cccc(O)c2)c(=O)o1 | > 100 | > 128 | 8 to 16 (≈ 29.4 to 58.8 µM) | –
29 | COc1ccc(/C=C/C(=O)c2c(O)cc(C)oc2=O)cc1 | 100 | > 128 | 32 (≈ 112 µM) | –
30 | Cc1cc(O)c(C(=O)/C=C/c2ccco2)c(=O)o1 | – | > 128 | 16 to 32 (≈ 65 to 130 µM) | –
